Data on five compounds can be found in ChEMBL document CHEMBL3271980, “Synthesis and some pharmacological properties of oxytocin analogues having L-thiazolidine-4-carboxylic acid in position 7” (1976).

Holding throughout (type): functional
Experiment [1] in a line: Induction of oxytocic activity in rat uterus. In outline:
(§1)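 Purified analogues assayed for oxytocic, avian vasodepressor and rat pressor activity. Potency was measured against the U.S.P. posterior pituitary reference standard using a four-point assay design.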

The test system of experiment [2] is Gallus gallus. The experiment in a line: Induction of vasodepressor activity in conscious chicken. The gist of the method:
as §1

The species entered for experiment [3] is Rattus norvegicus. The experiment is described as follows: Effect on pressor activity in rat. In outline: as §1
For experiment [4], the species on record is Rattus norvegicus. The experiment is described as follows: Effect on rat blood pressure relative to bradykinin.
The species named for experiment [5] is Rattus norvegicus. The experiment in a line: Effect on rat uterus activity relative to bradykinin.

Take `CC[C@H](C)[C@@H]1NC(=O)[C@H](Cc2ccc(O)cc2)NC(=O)CCSSC[C@@H](C(=O)N2CSC[C@H]2C(=O)N[C@@H](CC(C)C)C(=O)NCC(N)=O)NC(=O)[C@H](CC(N)=O)NC(=O)[C@H](CCC(N)=O)NC1=O`: the Activity in experiment [1] worked out at 1538 U/mg; in experiment [2], 2039 U/mg; in experiment [3] it was 1.69 U/mg.

On to `CC[C@H](C)[C@@H]1NC(=O)[C@H](Cc2ccc(O)cc2)NC(=O)[C@@H](N)CSSC[C@@H](C(=O)N2CSC[C@H]2C(=O)N[C@@H](CC(C)C)C(=O)NCC(N)=O)NC(=O)[C@H](CC(N)=O)NC(=O)[C@H](CCC(N)=O)NC1=O`, for which the Activity was 1180 U/mg in experiment [1], 720 U/mg in experiment [2] and 3.46 U/mg in experiment [3].

Take `CC[C@H](C)[C@@H]1NC(=O)[C@H](Cc2ccc(O)cc2)NC(=O)[C@@H](N)CSSC[C@@H](C(=O)N2CCC[C@H]2C(=O)N[C@@H](CC(C)C)C(=O)NCC(N)=O)NC(=O)[C@H](CC(N)=O)NC(=O)[C@H](CCC(N)=O)NC1=O` [OXYTOCIN]: the figures for the Activity in experiment [1], in experiment [2] and in experiment [3] were 546 U/mg, 507 U/mg and 3.1 U/mg, respectively.

For `CC[C@H](C)[C@@H]1NC(=O)[C@H](Cc2ccc(O)cc2)NC(=O)CCSSC[C@@H](C(=O)N2CCC[C@H]2C(=O)N[C@@H](CC(C)C)C(=O)NCC(N)=O)NC(=O)[C@H](CC(N)=O)NC(=O)[C@H](CCC(N)=O)NC1=O`, the Activity in experiment [1] was found to be 803 U/mg; in experiment [2], 975 U/mg; in experiment [3], 1.44 U/mg.

For `N=C(N)NCCC[C@H](NC(=O)[C@H](Cc1ccccc1)NC(=O)[C@@H]1CCCN1C(=O)[C@H](CO)NC(=O)[C@H](Cc1ccccc1)NC(=O)CNC(=O)[C@@H]1CSCN1C(=O)[C@@H]1CCCN1C(=O)[C@@H](N)CCCNC(=N)N)C(=O)O`, the values for the Activity in experiment [4] and in experiment [5] were 26% and 46%, respectively.
